Usually Kd stands for a measure of binding affinity in units of concentration. Low values mean a tighter complex, high ones a looser complex.

The source made the active and inactive calls. The rule behind the calls is not given here.

Assay [1] concerns the target Histamine H3 receptor (Homo sapiens) (UniProt Q9Y5N1). The assay is described as follows: Displacement of [3H]-RAMH from histamine H3 receptor. The gist of the method: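 Membranes were incubated with 2.5 nM [3H]-RAMH for 2 h at 22 C in 50 mM Tris-HCl pH 7.4 with 10 mM MgCl2. Nonspecific binding was taken with 10 μM RAMH. Bound ligand was filtered and counted.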
(In general: In a radioligand displacement assay an active substance lowers the binding of a labelled ligand.)

Assay [2] has as its target Metabotropic glutamate receptor 1 (Homo sapiens) (UniProt Q13255). The assay is described as follows: Displacement of [3H]-quisqualic acid from mGlu1 receptor. The gist of the method: (§1)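 Membranes were incubated with 27 nM [3H]-quisqualic acid for 2 h at 22 C in 50 mM Tris-HCl pH 7.4 with 10 mM MgCl2. Nonspecific binding was taken with 10 μM quisqualic acid. Bound ligand was filtered and counted.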

Assay [3] addresses D(1A) dopamine receptor (Homo sapiens) (UniProt P21728). Briefly: Agonist activity at human dopamine D1 receptor expressed in CHO cells assessed as increase of ERK1/2 phosphorylation in presence of SCH23390. It is filed as functional, cell-based. The gist of the method:
(§2)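 Transiently transfected CHO cells (human D1R for D1 lines, D2R for D2 lines; 2 μg cDNA, PEI) were serum-starved 16 h. They were optionally pretreated 5 min with 5 or 50 μM antagonist (SCH23390 for D1R, raclopride for D2R), then given increasing ligand concentrations for 5 min. Lysates were western-blotted for phospho-ERK1/2 or P-Ser473Akt, normalized to total ERK. Mean ± SEM of four independent experiments.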

Assay [4] has the same target. Briefly: Agonist activity at human dopamine D1 receptor expressed in CHO cells assessed as increase of ERK1/2 phosphorylation. It is filed as functional, cell-based. The method in brief:
as §2

Assay [5] concerns the target D(2) dopamine receptor (Homo sapiens) (UniProt P14416). Briefly: Agonist activity at human dopamine D2 receptor expressed in CHO cells assessed as decrease of Akt phosphorylation at Ser473 in presence of raclopride. The assay is classed as functional, cell-based. The method in brief:
as §2

Assay [6] can be described thus: Displacement of [3H]-YM09151-2 from dopamine D2 receptor low binding affinity site in lamb brain striatum membranes at 25 uM. The assay is classed as cell membranes, Ovis aries, Membrane. The method in brief: (§3)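 Lamb striatal membranes (0.5 mg prot/mL) in 50 mM Tris-HCl pH 7.4 with 10 mM MgCl2 were incubated 2 h at 22 C. Radioligand was 0.9 nM [3H]-SCH23390 (D1) or 0.7 nM [3H]-YM09151-2 (D2). Screens used 25 μM compound; competition used increasing concentrations. Nonspecific binding was taken with 10 μM SCH23390 (D1) or raclopride (D2). Bound ligand was filtered and counted. KD values came from a two-state dimer receptor model fit.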

For assay [7], the target named is T1, D(3) dopamine receptor (Homo sapiens, UniProt P35462). Briefly: Displacement of [3H]-raclopride from human dopamine D3 receptor high binding affinity site expressed in CHO cells. The assay is classed as cell-based. The method in brief: (§4)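 Membranes (0.5 mg prot/mL) from CHO cells transiently transfected with 2 μg human D3R cDNA were incubated with 4 nM [3H]-raclopride and increasing competitor for 2 h at 22 C in Tris-HCl pH 7.4 with 10 mM MgCl2. Nonspecific binding was taken with 10 μM raclopride. High- and low-affinity KD values came from a two-state dimer receptor model fit. Triplicate.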
T1 sequence (P35462 whole entry): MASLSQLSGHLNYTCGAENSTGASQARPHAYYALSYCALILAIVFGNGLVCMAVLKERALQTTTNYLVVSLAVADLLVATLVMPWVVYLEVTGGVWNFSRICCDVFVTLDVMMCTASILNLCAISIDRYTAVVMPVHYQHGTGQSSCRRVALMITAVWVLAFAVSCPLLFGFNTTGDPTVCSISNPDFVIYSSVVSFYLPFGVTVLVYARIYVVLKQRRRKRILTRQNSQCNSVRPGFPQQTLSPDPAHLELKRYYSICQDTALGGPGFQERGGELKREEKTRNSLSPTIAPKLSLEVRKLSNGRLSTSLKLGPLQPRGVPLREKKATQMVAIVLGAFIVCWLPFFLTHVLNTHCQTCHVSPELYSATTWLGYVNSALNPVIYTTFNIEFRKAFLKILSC

For assay [8], the target named is Metabotropic glutamate receptor 5 (Homo sapiens) (UniProt P41594). The assay is described as follows: Displacement of [3H]-quisqualic acid from mGlu5 receptor. The method in brief:
as §1

Assay [9] deals with D(2) dopamine receptor (Homo sapiens) (UniProt P14416). Briefly: Agonist activity at human dopamine D2 receptor expressed in CHO cells assessed as increase of ERK1/2 phosphorylation. It is filed as functional, cell-based. The method in brief:
as §2

Assay [10] deals with D(1A) dopamine receptor (Homo sapiens) (UniProt P21728). The assay is described as follows: Agonist activity at human dopamine D1 receptor expressed in CHO cells assessed as decrease of Akt phosphorylation at Ser473 in presence of SCH23390. The assay is classed as functional, cell-based. The gist of the method:
as §2

Assay [11] has the same target. The assay is described as follows: Agonist activity at human dopamine D1 receptor expressed in CHO cells assessed as decrease of Akt phosphorylation at Ser473. It is filed as functional, cell-based. The gist of the method: as §2
The nature of assay [12]: Displacement of [3H]-SCH23390 from dopamine D1 receptor high binding affinity site in lamb brain striatum membranes at 25 uM. The assay is classed as cell membranes, Ovis aries, Membrane. The gist of the method:
as §3

Assay [13] concerns the target Somatostatin receptor type 5 (Homo sapiens) (UniProt P35346). The assay is described as follows: Displacement of [125I]-Tyr11-somatostatin 14 from SST5 receptor. The gist of the method:
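Membranes were incubated with 0.1 nM [125I]-Tyr11-somatostatin 14 for 3 h at 22 C in 50 mM Tris-HCl pH 7.4 with 10 mM MgCl2. Nonspecific binding was taken with 100 nM somatostatin. Bound ligand was separated by filtration and counted.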

The target of assay [14] is T1, D(3) dopamine receptor. Briefly: Displacement of [3H]-raclopride from human dopamine D3 receptor low binding affinity site expressed in CHO cells. The assay is classed as cell-based. The method in brief: as §4
The nature of assay [15]: Displacement of [3H]-SCH23390 from dopamine D1 receptor low binding affinity site in lamb brain striatum membranes at 25 uM. The assay is classed as cell membranes, Ovis aries, Membrane. The method in brief:
as §3

Assay [16] can be described thus: Displacement of [3H]-YM09151-2 from dopamine D2 receptor high binding affinity site in lamb brain striatum membranes at 25 uM. The assay is classed as cell membranes, Ovis aries, Membrane. The method in brief:
as §3

The target of assay [17] is D(2) dopamine receptor (Homo sapiens) (UniProt P14416). Briefly: Agonist activity at human dopamine D2 receptor expressed in CHO cells assessed as increase of ERK1/2 phosphorylation in presence of raclopride. It is filed as functional, cell-based. The method in brief: as §2
Chain of D(2) dopamine receptor (Homo sapiens) (P14416 whole entry): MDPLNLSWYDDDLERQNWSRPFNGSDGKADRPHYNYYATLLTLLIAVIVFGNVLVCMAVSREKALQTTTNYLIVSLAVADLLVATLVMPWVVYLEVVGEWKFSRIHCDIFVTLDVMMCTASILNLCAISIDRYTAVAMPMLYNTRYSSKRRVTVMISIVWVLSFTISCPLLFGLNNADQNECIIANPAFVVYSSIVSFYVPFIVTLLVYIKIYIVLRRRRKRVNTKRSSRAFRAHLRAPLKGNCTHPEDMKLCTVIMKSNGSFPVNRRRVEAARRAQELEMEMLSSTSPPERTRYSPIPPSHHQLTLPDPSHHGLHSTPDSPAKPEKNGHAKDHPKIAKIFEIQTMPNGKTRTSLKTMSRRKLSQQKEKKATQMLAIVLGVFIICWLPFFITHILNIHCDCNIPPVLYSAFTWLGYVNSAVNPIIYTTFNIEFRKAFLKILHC
The target is the same in assay [18]. Briefly: Agonist activity at human dopamine D2 receptor expressed in CHO cells assessed as decrease of Akt phosphorylation at Ser473. The assay is classed as functional, cell-based. The method in brief:
as §2

In assay [19] the target is Cannabinoid receptor 1 (Homo sapiens) (UniProt P21554). The assay is described as follows: Displacement of [3H]-CP55940 from CB1 receptor. The gist of the method: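 Membranes in siliconated tubes were incubated with 0.5 nM [3H]-CP 55940 for 2 h at 22 C in Tris-HCl pH 7.4 with 10 mM MgCl2 and 1 mg/mL fatty acid-free BSA. BSA was also in the filter presoak and wash. Nonspecific binding was taken with 10 μM CP55940.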
Chain of Cannabinoid receptor 1 (Homo sapiens) (P21554 whole entry): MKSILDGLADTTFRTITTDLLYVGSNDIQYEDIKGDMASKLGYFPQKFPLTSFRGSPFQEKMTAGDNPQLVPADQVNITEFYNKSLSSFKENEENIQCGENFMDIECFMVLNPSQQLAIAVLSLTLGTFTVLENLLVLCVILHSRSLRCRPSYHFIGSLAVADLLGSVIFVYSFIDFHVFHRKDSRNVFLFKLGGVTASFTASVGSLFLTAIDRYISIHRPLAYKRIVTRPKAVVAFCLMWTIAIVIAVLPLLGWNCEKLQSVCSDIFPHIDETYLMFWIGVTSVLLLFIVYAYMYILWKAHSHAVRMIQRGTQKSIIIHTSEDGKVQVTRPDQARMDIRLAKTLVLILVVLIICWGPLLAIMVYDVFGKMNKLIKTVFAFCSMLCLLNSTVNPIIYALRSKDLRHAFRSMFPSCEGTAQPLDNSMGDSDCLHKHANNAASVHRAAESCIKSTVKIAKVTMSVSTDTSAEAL

Chain of D(1A) dopamine receptor (Homo sapiens) (P21728 whole entry): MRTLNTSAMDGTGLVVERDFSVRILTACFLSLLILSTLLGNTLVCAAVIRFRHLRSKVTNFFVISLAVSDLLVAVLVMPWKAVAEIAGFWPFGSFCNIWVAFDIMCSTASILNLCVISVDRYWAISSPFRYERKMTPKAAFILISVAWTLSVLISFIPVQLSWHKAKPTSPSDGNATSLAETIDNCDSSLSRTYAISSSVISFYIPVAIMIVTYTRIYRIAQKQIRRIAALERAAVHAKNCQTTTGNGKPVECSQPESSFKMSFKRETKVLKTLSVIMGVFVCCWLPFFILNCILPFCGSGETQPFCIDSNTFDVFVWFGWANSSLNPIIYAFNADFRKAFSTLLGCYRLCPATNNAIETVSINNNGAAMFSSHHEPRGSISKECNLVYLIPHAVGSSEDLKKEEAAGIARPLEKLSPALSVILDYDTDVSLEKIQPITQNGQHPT
Chain of Somatostatin receptor type 5 (Homo sapiens) (P35346 whole entry): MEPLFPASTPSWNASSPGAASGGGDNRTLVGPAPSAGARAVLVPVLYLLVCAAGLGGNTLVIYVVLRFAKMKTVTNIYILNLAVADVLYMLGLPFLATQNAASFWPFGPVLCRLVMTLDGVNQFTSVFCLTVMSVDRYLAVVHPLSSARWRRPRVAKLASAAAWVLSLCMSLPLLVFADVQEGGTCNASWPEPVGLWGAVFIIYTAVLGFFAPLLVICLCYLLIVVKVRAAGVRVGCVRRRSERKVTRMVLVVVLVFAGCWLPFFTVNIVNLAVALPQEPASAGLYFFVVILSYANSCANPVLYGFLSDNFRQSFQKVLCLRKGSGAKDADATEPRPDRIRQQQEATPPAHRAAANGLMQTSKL
Chain of Metabotropic glutamate receptor 5 (Homo sapiens) (P41594 21-1212 limits assumed): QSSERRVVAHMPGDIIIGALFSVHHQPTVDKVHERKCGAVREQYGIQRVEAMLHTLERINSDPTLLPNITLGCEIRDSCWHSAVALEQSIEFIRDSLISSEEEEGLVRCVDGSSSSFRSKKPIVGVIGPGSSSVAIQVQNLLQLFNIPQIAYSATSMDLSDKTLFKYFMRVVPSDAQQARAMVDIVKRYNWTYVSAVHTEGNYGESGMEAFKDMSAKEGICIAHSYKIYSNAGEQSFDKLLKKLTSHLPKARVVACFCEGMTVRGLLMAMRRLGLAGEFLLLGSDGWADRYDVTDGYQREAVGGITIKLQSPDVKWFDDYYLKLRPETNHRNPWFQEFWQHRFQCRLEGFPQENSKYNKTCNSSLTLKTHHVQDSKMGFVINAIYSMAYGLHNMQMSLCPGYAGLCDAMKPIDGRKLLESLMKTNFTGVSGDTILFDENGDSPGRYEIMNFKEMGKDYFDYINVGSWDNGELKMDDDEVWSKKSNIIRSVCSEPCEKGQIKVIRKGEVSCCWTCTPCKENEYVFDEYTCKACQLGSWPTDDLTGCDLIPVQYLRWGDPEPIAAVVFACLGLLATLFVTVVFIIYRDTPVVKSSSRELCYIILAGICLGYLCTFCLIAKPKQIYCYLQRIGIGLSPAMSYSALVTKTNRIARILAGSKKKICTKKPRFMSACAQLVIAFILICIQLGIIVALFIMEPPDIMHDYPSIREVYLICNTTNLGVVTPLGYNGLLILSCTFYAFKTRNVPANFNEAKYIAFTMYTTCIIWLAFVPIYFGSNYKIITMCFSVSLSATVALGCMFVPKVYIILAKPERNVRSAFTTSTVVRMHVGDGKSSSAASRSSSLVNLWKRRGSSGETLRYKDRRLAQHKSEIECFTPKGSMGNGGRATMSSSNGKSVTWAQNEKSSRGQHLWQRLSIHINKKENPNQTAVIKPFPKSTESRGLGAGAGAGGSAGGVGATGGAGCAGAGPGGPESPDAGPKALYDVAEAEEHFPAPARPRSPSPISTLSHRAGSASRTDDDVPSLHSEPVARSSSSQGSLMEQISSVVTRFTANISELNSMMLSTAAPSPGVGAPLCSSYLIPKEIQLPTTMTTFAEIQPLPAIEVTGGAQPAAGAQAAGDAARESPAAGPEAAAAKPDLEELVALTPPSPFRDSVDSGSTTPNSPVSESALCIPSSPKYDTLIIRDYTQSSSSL
Chain of Histamine H3 receptor (Homo sapiens) (Q9Y5N1 whole entry): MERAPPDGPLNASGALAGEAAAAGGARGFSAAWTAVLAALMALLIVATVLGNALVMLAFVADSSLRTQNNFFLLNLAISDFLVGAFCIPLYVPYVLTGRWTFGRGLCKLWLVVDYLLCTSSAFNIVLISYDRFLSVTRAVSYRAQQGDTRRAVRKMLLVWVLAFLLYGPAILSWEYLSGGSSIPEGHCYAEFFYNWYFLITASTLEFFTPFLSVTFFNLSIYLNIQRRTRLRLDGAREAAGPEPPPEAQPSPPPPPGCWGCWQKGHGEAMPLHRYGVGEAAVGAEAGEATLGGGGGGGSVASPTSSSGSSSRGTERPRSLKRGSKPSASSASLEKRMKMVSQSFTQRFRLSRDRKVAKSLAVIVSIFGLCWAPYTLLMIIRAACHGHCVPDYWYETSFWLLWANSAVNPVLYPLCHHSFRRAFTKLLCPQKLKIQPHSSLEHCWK
Chain of Metabotropic glutamate receptor 1 (Homo sapiens) (Q13255 19-1194 limits assumed): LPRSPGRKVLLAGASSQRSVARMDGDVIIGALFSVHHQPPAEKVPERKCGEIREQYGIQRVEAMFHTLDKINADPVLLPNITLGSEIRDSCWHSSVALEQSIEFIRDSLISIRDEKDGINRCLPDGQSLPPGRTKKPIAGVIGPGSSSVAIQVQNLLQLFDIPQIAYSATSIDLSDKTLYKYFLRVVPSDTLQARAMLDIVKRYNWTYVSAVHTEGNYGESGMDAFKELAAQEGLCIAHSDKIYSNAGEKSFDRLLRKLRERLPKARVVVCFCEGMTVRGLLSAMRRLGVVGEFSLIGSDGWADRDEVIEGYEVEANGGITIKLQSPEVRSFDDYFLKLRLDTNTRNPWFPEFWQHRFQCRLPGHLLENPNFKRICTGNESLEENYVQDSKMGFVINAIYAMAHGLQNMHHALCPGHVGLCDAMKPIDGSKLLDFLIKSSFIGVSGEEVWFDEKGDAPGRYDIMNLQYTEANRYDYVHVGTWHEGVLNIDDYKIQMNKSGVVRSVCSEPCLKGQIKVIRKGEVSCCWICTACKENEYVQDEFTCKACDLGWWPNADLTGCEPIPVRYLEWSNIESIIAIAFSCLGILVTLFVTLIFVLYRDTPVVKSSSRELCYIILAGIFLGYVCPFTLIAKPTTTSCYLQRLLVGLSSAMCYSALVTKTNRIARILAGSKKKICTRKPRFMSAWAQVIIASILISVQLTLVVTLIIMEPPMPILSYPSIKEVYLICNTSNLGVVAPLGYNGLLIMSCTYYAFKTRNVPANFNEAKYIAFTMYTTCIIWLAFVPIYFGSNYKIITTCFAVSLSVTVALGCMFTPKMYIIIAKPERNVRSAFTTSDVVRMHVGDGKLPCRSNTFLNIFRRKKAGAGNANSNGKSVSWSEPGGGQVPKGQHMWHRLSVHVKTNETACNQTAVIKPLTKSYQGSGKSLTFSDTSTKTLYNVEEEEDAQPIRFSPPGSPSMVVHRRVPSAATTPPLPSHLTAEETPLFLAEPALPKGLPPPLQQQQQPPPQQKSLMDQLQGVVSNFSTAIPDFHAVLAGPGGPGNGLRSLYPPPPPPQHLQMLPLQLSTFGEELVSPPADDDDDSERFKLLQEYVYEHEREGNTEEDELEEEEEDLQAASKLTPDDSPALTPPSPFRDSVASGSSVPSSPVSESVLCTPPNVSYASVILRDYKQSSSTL

For the molecule `CN1C[C@H](C(=O)N[C@@H](Cc2ccc([N+](=O)[O-])cc2)C(=O)N[C@@H](Cc2ccc(F)cc2)C(=O)N2CCCC(C(=O)NCCCCCC(=O)NCCCC[C@H](NC(=O)CCCC[C@H]3SC[C@H]4NC(=O)N[C@H]43)C(N)=O)C2)C=C2c3cccc4[nH]cc(c34)C[C@H]21` (some centres undefined), the outcome in assay [1], in assay [2], in assay [3], in assay [5], in assay [8] and in assay [10] was inactive. In addition, the outcome in [13], in assay [17] and in [19] was inactive. Also, the Activity result in [4], in assay [9], in [11] and in [18] was “Dose-dependent effect” throughout. For the same molecule, the Kd worked out at 9 µM in assay [6]; 0.023 µM on D(3) dopamine receptor [7]; 0.056 µM in [12]; 0.093 µM at D(3) dopamine receptor [14]; 1.5 µM in assay [15]; 0.017 µM in assay [16].

The record behind these values is ChEMBL document CHEMBL1671805, “Biotin ergopeptide probes for dopamine receptors” (J Med Chem, 2011).
